Laboratory results published in ChEMBL document CHEMBL1146475, “Spasmolytic effects, mode of action, and structure-activity relationships of stilbenoids from Nidema boothii” (J Nat Prod, 2004).
The source made the active and inactive calls. No cut-off for these calls is given here.

What was measured:
Calmodulin (Bos taurus) = Calmodulin (Bos taurus) (UniProt P62157); experiment: Binding affinity to bovine brain calmodulin by electrophoretic mobility assay in presence of calcium chloride
Procedure, shortened: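 CaM pretreated 1.5 h at 30 °C with CaCl2, then test compound (0.33 µg in DMSO) applied; interaction judged from CaM band mobility on 15% polyacrylamide gel electrophoresis.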

Ileum [1] = experiment: Spasmolytic activity in guinea pig ileum assessed as inhibition of spontaneous contraction; assay type: functional, tissue-based; details: Cavia porcellus
Procedure, shortened: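 Ileum from male guinea-pigs (600-800 g) in Krebs-Henseleit, pH 7.4, isometric tension recorded. After 30 min stabilization and 10 min control period, DMSO-dissolved compound added, one concentration per segment, and recorded 10 min. Inhibition from area under curve of frequency and amplitude. Mean ±SEM of six experiments; IC50 by nonlinear curve fitting.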

Ileum [2] = experiment: Spasmolytic activity in guinea pig ileum assessed as inhibition of spontaneous contraction relative to papaverine; assay type: functional, Cavia porcellus
[3] = Inhibition of bovine brain CaM-dependent PDE assessed as inorganic phosphate release in presence of bovine brain calmodulin; set-up: species or system Bos taurus
Procedure, shortened: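 Bovine-brain CaM (0.2 µg) preincubated 3 min with 0.015 units CaM-deficient bovine-brain PDE in buffer with 0.3 units 5′-nucleotidase, 45 mM Tris-HCl, 5.6 mM Mg acetate, 45 mM imidazole, 2.5 mM CaCl2, pH 7.0; reaction started with 100 µL 10.8 mM cAMP, run 30 min. Phosphate measured by Sumner method at 660 nm. IC50 from concentration-inhibition curves, mean ±SEM of at least three experiments.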

Ileum [4] = experiment: Spasmolytic activity in guinea pig ileum assessed as inhibition of spontaneous contraction in presence of ODQ; assay type: functional, tissue-based; details: Cavia porcellus
Procedure, shortened: (§1)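 Guinea-pig ileum spontaneous-contraction assay (male, 600-800 g, Krebs-Henseleit pH 7.4, isometric tension, 10 min responses, AUC-based inhibition) run in the presence of L-NAME (500 µM) or ODQ (100 µM). Concentration-response curves as mean ±SEM of six data.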

Ileum [5] = experiment: Spasmolytic activity in guinea pig ileum assessed as inhibition of spontaneous contraction in presence of L-NAME; assay type: functional, tissue-based; details: Cavia porcellus; procedure, shortened: as §1

Compound | Activity (Calmodulin (Bos taurus)) | Emax (Ileum [1]) [%] | IC50 (Ileum [1]) [nM] | Ratio IC50 (Ileum [2]) | IC50 [3] [nM] | Activity (Ileum [4]) | Activity (Ileum [5])
COc1cc(CCc2ccc(O)c(OC)c2)cc(OC)c1 | Active | 76.4 | 1390 | 3.05 |  |  | 
Oc1cc(O)cc(CCc2ccccc2)c1 [DIHYDROPINOSYLVIN] | Active | 83.3 | 1490 | 2.84 | 36600 |  | 
COc1cccc(CCc2cc(O)cc(OC)c2)c1 | Active | 58.6 | 1280 | 3.3 |  |  | 
COc1cc(O)cc(CCc2ccc(OC)c(OC)c2)c1 | Active | 66 | 580 | 7.32 |  |  | 
COc1cc(O)c2c(c1)CCc1cc(O)ccc1-2 [LUSIANTHRIDIN] |  |  | 410 |  |  |  | 
COc1cc(O)cc(CCc2ccc(OC)c(O)c2)c1 | Active | 66.5 | 140 | 31.33 | 9000 |  | 
CN(C)CCCN1c2ccccc2Sc2ccc(Cl)cc21 [CHLORPROMAZINE] |  | 81.8 | 180 | 23.5 | 10300 |  | 
Oc1cc(O)cc(CCc2ccc(O)c(O)c2)c1 | Active | 53.6 | 850 | 4.94 |  |  | 
COc1cc(O)cc(CCc2cccc(O)c2)c1 [BATATASIN III] | Active | 67.5 | 240 | 17.62 | 13300 | inactive | inactive
COc1ccc(Cc2nccc3cc(OC)c(OC)cc23)cc1OC [PAPAVERINE] |  | 91.8 | 4230 |  |  |  | 
COc1cc(O)cc(CCc2ccc(O)c(OC)c2)c1 [GIGANTOL] | Active | 81.3 | 260 | 16.26 | 7000 | inactive | inactive
COc1cccc(CCc2cc(OC)cc(OC)c2)c1 | Active | 75.6 | 960 | 4.41 |  |  | 
COc1cc(CCc2ccc(OC)c(OC)c2)cc(OC)c1 | Active | 84.9 | 620 | 6.82 |  |  | 
Oc1ccc(CCc2cc(O)cc(O)c2)cc1 [DIHYDRORESVERATROL] | Active | 64.1 | 1750 | 2.42 |  |  | 
COc1cc(O)cc(CCc2ccc(O)cc2)c1 | Active | 85 | 140 | 30.85 | 10100 |  | 
COc1cc2ccc3c(OC)c(O)ccc3c2c(OC)c1O |  |  | 450 |  |  |  | 
COc1ccc(CCc2ccccc2)cc1O | Active | 82.2 | 1290 | 3.28 | 21200 |  | 
COC1=CC(=O)C2=C(CCc3cc(O)ccc32)C1=O [EPHEMERANTHOQUINONE] | Active |  |  |  | 10900 |  | 
COc1cc(CCc2cc(OC)c(O)c(OC)c2)ccc1O [MOSCATILIN] |  | 73.6 | 560 | 7.65 |  |  | 
COc1ccc(CCc2cc(O)cc(O)c2)cc1O | Active | 51.8 | 700 | 5.99 |  |  | 
COC1=CC(=O)CC12CCc1cccc(O)c1C2=O (stereo not given) [NIDEMONE] | Active |  |  |  | 3200 |  | 
Oc1cccc(CCc2cc(O)cc(O)c2)c1 | Active | 78.5 | 2360 | 1.78 |  |  | 
